One data set concerns rmGlu5. The following applies: CHO or HEK293 cells expressing rmGlu5; cited from earlier work.
Data set [1] concerns the target T1, rat mGlu5 (Rattus norvegicus, UniProt P31424). As to the kind of experiment: Single-point PAM screen, potentiation of EC20 glutamate calcium response. The following applies: 1 μM test compound. It counts as cell-based. The method in brief:
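HEK293 cells stably expressing rat mGlu5 were plated at 30,000/well in glutamate/glutamine-free medium about 24 h ahead. Cells were loaded with 2 μM Fluo4-AM for 45 min at 37 °C in HBSS/HEPES/probenecid (pH 7.4). Vehicle or 1 μM test compound was added at 19 s, then glutamate at EC20 at 109 s. Fluorescence recorded for 160 s.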

In data set [2] the target is T1, rat mGlu5. It counts as cell-based. The method in brief: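 Rat mGlu5 HEK293 stable cells, plated at 30,000/well in glutamate/glutamine-free medium (dialysed FBS) ≥24 h. Loaded 45 min at 37 °C with 2 μM Fluo4-AM in HBSS, 20 mM HEPES, 2.5 mM probenecid, pH 7.4. Increasing test compound added at 19 s, EC20 glutamate at 109 s. Fluorescence read for 160 s. EC50 from curve fits.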

The target of a further data set is rat mGlu8 (Rattus norvegicus, UniProt P70579). As to the kind of experiment: Selectivity fold-shift, GIRK thallium flux in HEK/GIRK cells. The note with it: 30 μM test compound. The class given is cell-based. An outline of the steps: (§1)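 HEK cell lines expressing GIRK plus rat mGlu2, 3, 4, 7 or 8 or human mGlu6 were plated overnight at 37 °C. Cells were loaded with 1 μM Fluozin2-AM for 1 h at room temperature. Vehicle or 30 μM test compound was added, then varying glutamate 2.5 min later in thallium buffer (12 mM thallium sulfate). Glutamate curves were fitted by nonlinear regression. Three experiments were run in duplicate or triplicate, mean ± SEM.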

The target in another data set is rat mGlu4 (Rattus norvegicus, UniProt P31423). The description is as above. It counts as cell-based. The following applies: 30 μM test compound. An outline of the steps:
as §1

In a further data set the target is rat mGlu2 (Rattus norvegicus, UniProt P31421). The description is as above. The class given is cell-based. The following applies: 30 μM test compound. An outline of the steps:
as §1

Another data set deals with rat mGlu7 (Rattus norvegicus, UniProt P35400). The data set is described as above. It counts as cell-based. The following applies: 30 μM test compound. An outline of the steps:
as §1

The target of a further data set is rat mGlu1 (Rattus norvegicus, UniProt P23385). As to the kind of experiment: Selectivity fold-shift, calcium assay in HEK293 cells expressing mGlu1. The class given is cell-based. The note with it: 30 μM test compound. The method in brief: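 HEK293 cells stably expressing rat mGlu1, handled as for mGlu5 cells: plated in glutamate/glutamine-free medium, loaded with 2 μM Fluo4-AM (45 min, 37 °C, pH 7.4, with probenecid). Vehicle or 30 μM test compound added, then increasing glutamate concentrations. Fluo-4 fluorescence read on FlexStation over 160 s. Concentration-response curves fit by nonlinear regression.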

Another data set has as its target human mGlu6 (Homo sapiens, UniProt O15303). As to the kind of experiment: Selectivity fold-shift, GIRK thallium flux in HEK/GIRK cells. The class given is cell-based. The following applies: 30 μM test compound. An outline of the steps: as §1
Another data set concerns the target F585I/rmGlu5 (Rattus norvegicus, UniProt P31424, F585I). It counts as cell-based. The note with it: VU0357121 at 1 μM; transiently transfected HEK293. An outline of the steps:
(§2)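 HEK293 cells were transiently transfected with mutant rat mGlu5 cDNA using FuGENE 6, plated the next day and assayed the following day. Cells were Fluo4-AM loaded in HBSS/HEPES/probenecid at pH 7.4. Vehicle or a fixed 1 μM PAM was added, then increasing glutamate. Calcium fluorescence was read for 160 s. Glutamate concentration–response curves were fitted by nonlinear regression to compare EC50 values.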

The next data set deals with rat mGlu3 (Rattus norvegicus, UniProt P31422). As to the kind of experiment: Selectivity fold-shift, GIRK thallium flux in HEK/GIRK cells. The note with it: 30 μM test compound. The class given is cell-based. The method in brief:
as §1

Another data set has as its target A809V/rmGlu5 (Rattus norvegicus, UniProt P31424, A809V). The class given is cell-based. The following applies: VU0357121 at 1 μM; transiently transfected HEK293. The method in brief:
as §2

For data set [3], the target named is T1, rat mGlu5. As to the kind of experiment: Antagonist. The class given is cell-based. The note with it: 10 μM test compound. An outline of the steps:
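HEK293 cells stably expressing rat mGlu5 were plated in glutamate/glutamine-free medium 24 h ahead. Cells were loaded with 2 μM Fluo4-AM in HBSS with 2.5 mM probenecid and 20 mM HEPES, pH 7.4, for 45 min at 37 °C. Vehicle or 10 μM test compound went in at 19 s, then ~EC80 glutamate at 109 s. Fluorescence was read for 160 s and normalized to the 100 μM glutamate maximum. Three experiments were run in triplicate, mean ± SEM.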

The nature of the next data set: Solubility in assay. The class given is physicochemical. The following applies: above 30 μM in assay.
Data set [4] concerns the target T1, rat mGlu5. It counts as cell-based. The note with it: 10 μM test compound with VU0357121 50 nM, EC20 glutamate. The method in brief:
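Same Fluo4 calcium-flux protocol in rat mGlu5 HEK293 cells. Test compound (10 μM) or vehicle co-applied with reference mGlu5 PAM (50 nM) from one 4× solution, followed by EC20 glutamate. Fluorescence recorded 160 s. Groups compared with EC20 + PAM + vehicle control by one-way ANOVA with Dunnett's test.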

The target in data set [5] is T1, rat mGlu5. It counts as cell-based. The following applies: VU0365396 30 μM, EC20 glutamate.

Entries after “also recorded” stand apart in the source; their conditions may differ.

T1 sequence (P31424 21-1203): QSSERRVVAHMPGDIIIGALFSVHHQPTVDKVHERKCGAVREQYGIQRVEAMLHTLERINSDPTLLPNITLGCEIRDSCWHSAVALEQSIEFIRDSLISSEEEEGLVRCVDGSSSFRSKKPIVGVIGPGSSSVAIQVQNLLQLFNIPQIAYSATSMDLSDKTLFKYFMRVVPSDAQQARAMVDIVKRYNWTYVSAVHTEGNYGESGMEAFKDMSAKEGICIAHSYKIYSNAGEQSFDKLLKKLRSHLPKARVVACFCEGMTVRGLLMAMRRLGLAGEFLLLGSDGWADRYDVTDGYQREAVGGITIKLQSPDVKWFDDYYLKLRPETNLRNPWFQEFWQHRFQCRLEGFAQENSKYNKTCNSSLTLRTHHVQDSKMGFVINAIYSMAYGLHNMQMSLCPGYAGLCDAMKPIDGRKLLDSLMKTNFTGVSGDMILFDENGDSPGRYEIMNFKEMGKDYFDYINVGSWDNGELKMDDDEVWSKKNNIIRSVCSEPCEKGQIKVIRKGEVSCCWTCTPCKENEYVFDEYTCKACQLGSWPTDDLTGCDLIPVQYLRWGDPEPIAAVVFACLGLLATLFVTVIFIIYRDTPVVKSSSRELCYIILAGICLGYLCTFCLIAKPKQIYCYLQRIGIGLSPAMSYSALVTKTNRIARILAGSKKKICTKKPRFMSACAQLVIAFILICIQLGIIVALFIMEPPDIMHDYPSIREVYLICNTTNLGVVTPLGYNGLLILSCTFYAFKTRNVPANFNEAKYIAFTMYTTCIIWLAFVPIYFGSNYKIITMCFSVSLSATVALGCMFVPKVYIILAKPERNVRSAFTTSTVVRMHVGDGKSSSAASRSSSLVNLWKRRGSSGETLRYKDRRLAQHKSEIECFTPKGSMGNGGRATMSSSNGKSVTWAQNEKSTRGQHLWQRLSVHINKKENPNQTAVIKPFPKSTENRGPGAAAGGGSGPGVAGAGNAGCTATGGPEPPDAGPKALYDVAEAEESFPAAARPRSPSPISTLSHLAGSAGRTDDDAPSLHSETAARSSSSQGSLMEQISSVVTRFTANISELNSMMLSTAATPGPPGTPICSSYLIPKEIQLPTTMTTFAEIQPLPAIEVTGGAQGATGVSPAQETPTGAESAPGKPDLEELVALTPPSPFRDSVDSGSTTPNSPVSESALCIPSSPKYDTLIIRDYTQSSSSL
Chain of A809V/rmGlu5 (P31424 21-1203 A809V): as the sequence (P31424 21-1203) above, with A789V counted along it
Chain of F585I/rmGlu5 (P31424 21-1203 F585I): as the sequence (P31424 21-1203) above, with F565I counted along it
Chain of human mGlu6 (O15303 25-877): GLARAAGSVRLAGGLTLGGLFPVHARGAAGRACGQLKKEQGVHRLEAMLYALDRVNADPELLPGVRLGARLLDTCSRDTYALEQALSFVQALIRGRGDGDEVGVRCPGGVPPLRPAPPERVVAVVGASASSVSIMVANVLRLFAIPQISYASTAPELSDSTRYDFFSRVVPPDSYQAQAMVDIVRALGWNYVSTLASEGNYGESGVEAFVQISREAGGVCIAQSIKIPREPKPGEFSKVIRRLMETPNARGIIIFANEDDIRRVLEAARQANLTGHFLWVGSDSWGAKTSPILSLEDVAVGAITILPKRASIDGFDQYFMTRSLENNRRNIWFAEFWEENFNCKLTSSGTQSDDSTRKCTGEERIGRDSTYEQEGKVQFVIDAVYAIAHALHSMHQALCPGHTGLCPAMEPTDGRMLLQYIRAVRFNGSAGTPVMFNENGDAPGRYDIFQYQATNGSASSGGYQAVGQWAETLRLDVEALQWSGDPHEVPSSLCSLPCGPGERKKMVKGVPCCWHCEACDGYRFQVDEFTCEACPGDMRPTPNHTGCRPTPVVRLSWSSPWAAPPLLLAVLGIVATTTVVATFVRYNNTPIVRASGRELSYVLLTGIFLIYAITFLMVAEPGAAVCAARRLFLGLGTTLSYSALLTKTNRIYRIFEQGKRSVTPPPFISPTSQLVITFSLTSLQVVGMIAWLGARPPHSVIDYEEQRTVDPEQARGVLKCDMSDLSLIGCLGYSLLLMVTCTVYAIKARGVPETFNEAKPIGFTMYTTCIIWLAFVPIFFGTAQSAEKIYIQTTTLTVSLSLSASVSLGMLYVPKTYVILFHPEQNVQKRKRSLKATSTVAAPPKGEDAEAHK
Chain of rat mGlu3 (P31422 23-879): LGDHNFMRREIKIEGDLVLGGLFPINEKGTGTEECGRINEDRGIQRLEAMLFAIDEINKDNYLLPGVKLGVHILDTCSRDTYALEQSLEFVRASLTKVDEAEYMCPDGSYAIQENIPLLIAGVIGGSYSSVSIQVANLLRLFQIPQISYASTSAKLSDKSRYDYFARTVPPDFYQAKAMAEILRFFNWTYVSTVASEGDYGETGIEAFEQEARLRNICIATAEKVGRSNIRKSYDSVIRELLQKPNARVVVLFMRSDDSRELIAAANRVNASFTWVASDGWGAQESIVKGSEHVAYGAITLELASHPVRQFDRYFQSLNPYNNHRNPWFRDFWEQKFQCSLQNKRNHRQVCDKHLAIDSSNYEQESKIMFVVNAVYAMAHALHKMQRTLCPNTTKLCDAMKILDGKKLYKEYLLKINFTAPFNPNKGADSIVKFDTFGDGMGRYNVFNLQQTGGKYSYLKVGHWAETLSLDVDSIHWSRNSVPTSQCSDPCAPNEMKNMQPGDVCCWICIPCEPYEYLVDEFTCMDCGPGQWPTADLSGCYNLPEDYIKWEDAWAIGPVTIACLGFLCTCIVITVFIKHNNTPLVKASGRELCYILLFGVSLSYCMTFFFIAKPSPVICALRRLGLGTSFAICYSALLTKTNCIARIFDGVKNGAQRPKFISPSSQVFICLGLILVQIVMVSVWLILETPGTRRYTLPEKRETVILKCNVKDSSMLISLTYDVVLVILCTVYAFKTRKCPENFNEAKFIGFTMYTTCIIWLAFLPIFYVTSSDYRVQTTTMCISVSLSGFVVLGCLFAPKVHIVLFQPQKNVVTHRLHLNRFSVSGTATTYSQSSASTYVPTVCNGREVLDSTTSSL
Chain of rat mGlu7 (P35400 35-915): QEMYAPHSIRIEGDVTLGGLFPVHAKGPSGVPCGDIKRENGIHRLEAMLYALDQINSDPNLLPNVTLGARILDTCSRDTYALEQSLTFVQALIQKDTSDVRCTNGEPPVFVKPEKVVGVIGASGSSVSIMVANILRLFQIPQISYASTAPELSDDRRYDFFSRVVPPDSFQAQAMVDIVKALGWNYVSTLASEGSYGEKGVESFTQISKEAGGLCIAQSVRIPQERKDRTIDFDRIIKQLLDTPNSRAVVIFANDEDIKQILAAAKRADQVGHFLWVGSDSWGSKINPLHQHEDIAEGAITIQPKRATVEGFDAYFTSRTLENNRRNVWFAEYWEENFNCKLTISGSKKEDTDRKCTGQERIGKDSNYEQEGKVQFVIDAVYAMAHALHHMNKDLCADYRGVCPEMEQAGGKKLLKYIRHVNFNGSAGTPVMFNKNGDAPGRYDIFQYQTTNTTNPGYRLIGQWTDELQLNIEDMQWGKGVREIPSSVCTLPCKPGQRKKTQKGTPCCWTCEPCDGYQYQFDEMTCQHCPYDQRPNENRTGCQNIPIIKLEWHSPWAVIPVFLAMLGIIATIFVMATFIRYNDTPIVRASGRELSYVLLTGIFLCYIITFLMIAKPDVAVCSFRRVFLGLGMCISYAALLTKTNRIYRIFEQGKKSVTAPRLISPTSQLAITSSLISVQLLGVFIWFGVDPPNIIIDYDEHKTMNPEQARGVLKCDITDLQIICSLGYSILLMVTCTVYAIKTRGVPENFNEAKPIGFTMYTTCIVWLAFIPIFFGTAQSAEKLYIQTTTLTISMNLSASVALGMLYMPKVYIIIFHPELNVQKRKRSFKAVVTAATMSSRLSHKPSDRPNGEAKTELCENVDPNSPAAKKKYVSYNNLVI
Chain of rat mGlu4 (P31423 33-912): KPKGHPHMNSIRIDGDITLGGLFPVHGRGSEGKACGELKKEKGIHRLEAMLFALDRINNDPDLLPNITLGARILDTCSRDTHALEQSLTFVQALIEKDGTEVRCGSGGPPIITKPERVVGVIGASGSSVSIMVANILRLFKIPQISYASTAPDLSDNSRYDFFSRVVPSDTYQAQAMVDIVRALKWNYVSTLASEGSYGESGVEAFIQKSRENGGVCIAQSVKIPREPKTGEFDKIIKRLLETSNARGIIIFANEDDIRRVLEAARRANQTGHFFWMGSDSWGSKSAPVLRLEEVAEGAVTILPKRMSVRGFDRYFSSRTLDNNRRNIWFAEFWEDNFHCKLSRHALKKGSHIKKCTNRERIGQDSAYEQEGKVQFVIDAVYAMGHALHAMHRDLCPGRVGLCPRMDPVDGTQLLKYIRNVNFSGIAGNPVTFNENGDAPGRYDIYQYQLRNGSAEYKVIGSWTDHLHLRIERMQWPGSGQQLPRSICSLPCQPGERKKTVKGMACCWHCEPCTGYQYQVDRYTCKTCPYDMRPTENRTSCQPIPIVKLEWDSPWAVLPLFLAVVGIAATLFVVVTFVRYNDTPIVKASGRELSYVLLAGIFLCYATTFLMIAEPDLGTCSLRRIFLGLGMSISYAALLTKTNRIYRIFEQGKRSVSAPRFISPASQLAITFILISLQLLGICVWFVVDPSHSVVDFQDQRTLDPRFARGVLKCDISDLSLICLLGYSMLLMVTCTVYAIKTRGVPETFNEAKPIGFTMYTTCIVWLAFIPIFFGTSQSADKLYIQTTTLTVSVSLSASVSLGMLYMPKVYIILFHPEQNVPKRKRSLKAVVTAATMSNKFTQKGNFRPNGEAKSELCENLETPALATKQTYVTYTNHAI

For the molecule `CNc1ncc(C#Cc2ccccc2)cn1` [MPPA, N-methyl-5-(phenylethynyl)pyrimidin-2-amine], the “intrinsic agonist activity at rmGlu5” value in the data set with rmGlu5 is reported as “have no effect on mGlu5 alone”.
For `N#Cc1cccc(C(=O)Nc2cc(-c3ccccc3)nn2-c2ccccc2)c1` [CDPPB, 3-cyano-N-(1,3-diphenyl-1H-pyrazol-5-yl)benzamide], the “intrinsic agonist activity at rmGlu5” value in the data set on rmGlu5 is “display intrinsic agonist activity at moderate to high concentrations”.
`O=C(c1ccc(F)cc1)N1CCC[C@H](c2nc(-c3ccccn3)no2)C1` [(S)-FPOPM, (S)-(4-fluorophenyl)(3-(3-(pyridin-2-yl)-1,2,4-oxadiazol-5-yl)piperidin-1-yl)methanone]: in the data set on rmGlu5, the “intrinsic agonist activity at rmGlu5” value is on record as “have no effect on mGlu5 alone”.
For `CCCCOc1ccc(C(=O)Nc2ccccc2F)cc1` [VU0040237, 4-butoxy-N-(2-fluorophenyl)benzamide], on rat mGlu5 [1], the “potentiation of response to suboptimal (EC20) glutamate” value (“potentiation of response to suboptimal” for short) is listed as “potentiated the response to glutamate at submicromolar concentrations”. Also, on rat mGlu5 [2], the EC50 (in general, the midpoint of the concentration-response curve) is 350 nM.
In the case of `CCCOc1ccc(C(=O)Nc2ccc(Cl)cn2)cc1` [VU0001850, N-(5-chloropyridin-2-yl)-4-propoxybenzamide], the “potentiation of response to suboptimal” value on rat mGlu5 [1] is listed as “potentiated the response to glutamate at submicromolar concentrations”. For the same molecule, the EC50 at rat mGlu5 [2] was 1300 nM.
On the same counts, the results for `CCCCOc1ccc(C(=O)Nc2ccc(Cl)cn2)cc1` [VU0125936, 4-butoxy-N-(5-chloropyridin-2-yl)benzamide] are “potentiated the response to glutamate at submicromolar concentrations” and 664 nM.
`CCCCOc1ccc(C(=O)Nc2ccc(F)cc2F)cc1` [VU0357121, 4-butoxy-N-(2,4-difluorophenyl)benzamide]: the “modulation of agonist response (PAM activity) at mGlu8” value at rat mGlu8 is given as “does not have PAM activity”. Besides, at rat mGlu4, the “modulation of agonist response (PAM activity) at mGlu4” value is on record as “does not have PAM activity”. Also, the “modulation of agonist response (PAM activity) at mGlu2” value on rat mGlu2 is given as “does not have PAM activity”. Moreover, the “modulation of agonist response (PAM activity) at mGlu7” value on rat mGlu7 is listed as “does not have PAM activity”. The “effect on glutamate concentration-response curve at mGlu1” value on rat mGlu1 is “weak inhibition of glutamate responses at mGlu1”. Further, at human mGlu6, the “modulation of agonist response (PAM activity) at mGlu6” value is “does not have PAM activity”. In addition, the “potentiation of response to suboptimal” value at rat mGlu5 [1] is listed as “potentiated the response to glutamate at submicromolar concentrations”. At F585I/rmGlu5, the “PAM response at the F585I/rmGlu5 mutant” value is on record as “had no effect on its function”. The “increase in potency over the HTS hit” value at rat mGlu5 [2] (versus VU0040237) is on record as 10 fold. The “modulation of agonist response (PAM activity) at mGlu3” value at rat mGlu3 is “does not have PAM activity”. On A809V/rmGlu5, the “PAM response at the A809V/rmGlu5 mutant” value is recorded as “inhibited the ability of VU0357121 to shift the glutamate concentration−response curve; also recorded: led to an inhibition of VU0357121 activity”. Further, the “inhibition of the effect of EC80 glutamate on mGlu5” value at rat mGlu5 [3] is recorded as “did not inhibit the effect of glutamate on mGlu5”.
Take `O=C(Nc1cc(-c2ccccc2)nn1-c1ccccc1)c1ccc([N+](=O)[O-])cc1` [VU-29, 4-nitro-N-(1,3-diphenyl-1H-pyrazol-5-yl)benzamide, reference compound]: the “PAM response at the F585I/rmGlu5 mutant” value on F585I/rmGlu5 is “but not VU29 is lost”. In addition, the “PAM response at the A809V/rmGlu5 mutant” value on A809V/rmGlu5 is “is lost”.
With `O=C(c1ccc(F)cc1)N1CCC[C@H](c2nc(-c3cccs3)no2)C1` [(S)-FTOPM, (S)-(4-fluorophenyl)(3-(3-(thiophen-2-yl)-1,2,4-oxadiazol-5-yl)piperidin-1-yl)methanone], the “intrinsic agonist activity at rmGlu5” value with rmGlu5 was “display intrinsic agonist activity at moderate to high concentrations”.
Take `Cc1cccc(C#Cc2ccccc2)n1` [MPEP, 2-methyl-6(phenylethynyl)pyridine, reference compound]: the “inhibition of the effect of EC80 glutamate on mGlu5” value against rat mGlu5 [3] is listed as “blockade”.
Turning to `O=C(Nc1ccc(Cl)cc1CN1C(=O)c2ccccc2C1=O)c1ccccc1O` [CPPHA, N-{4-chloro-2-[(1,3-dioxo-1,3-dihydro-2H-isoindol-2-yl)methyl]phenyl}-2-hydroxybenzamide], the “PAM response at the F585I/rmGlu5 mutant” value on F585I/rmGlu5 is “is lost”. Besides, the “intrinsic agonist activity at rmGlu5” value with rmGlu5 is “have no effect on mGlu5 alone”. On A809V/rmGlu5, the “PAM response at the A809V/rmGlu5 mutant” value is “but not CPPHA is lost”.
For the molecule `CCCCOc1ccc(C(=O)Nc2c(F)cccc2F)cc1` [VU0365396, 4-butoxy-N-(2,6-difluorophenyl)benzamide], in the data set “Solubility in assay”, the solubility result is “limitations with solubility precluded studies with higher concentrations”. For the same molecule, the “inhibition of VU0357121 PAM activity” value at rat mGlu5 [4] is recorded as “caused the most robust inhibition; also recorded: induces the most robust inhibition of VU0357121 effects”. Besides, on rat mGlu5 [5], the “effect of VU0365396 on CPPHA-induced potentiation” value is given as “had no effect on CPPHA-induced potentiation of mGlu5 responses; also recorded: has no effect on CPPHA activity” and the “effect of VU0365396 on the VU0357121 CRC” value is “induced a parallel rightward shift in the VU0357121 CRC; also recorded: induces a parallel rightward shift in the VU0357121 concentration−response curve”.

The values above are taken from article PMC2957851 (ACS Chemical Neuroscience, 2010).
